Shown are actives, neighbours in structure and some others; about 2.5% of the full set was active somewhere.
SENP8 block-1: inhibitors of human SENP8 protease; purified SENP8, Z-RLRGG-aminoluciferin cleavage, luminescence; inhibition, % at 10 µM; 330,000 compounds, 1.2% hits; in the data active means inhibition above about 50%
SENP8 block-2: blocks human SENP8 cleavage of Nedd8 substrate. Q96LD8. recombinant SENP8, Nedd8 substrate fluorescence. inhibition, % at 20 µM. AID 602440. 360,000 compounds, 0.64% hits; in the data active means inhibition mostly above about 40%, no sharp cut-off; inactive means mostly below about 27%
SENP1 FRET inh: inhibitors of human SENP1 SUMO protease catalytic domain. Q9P0U3. AID 624204. inhibition, % at 10 µM. 360,000 compounds, 0.21% hits. recombinant SENP1 catalytic domain, CyPet-SUMO1-YPet FRET cleavage;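 active means inhibition at least 30% at 10 µM, raw YFP signal under a set limit, fluorescence ratio 0.5 to 1.5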;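 further: 0% = enzyme with DMSO and 100% = no enzyme wells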
Target sequence (Q9P0U3 419-644 limits assumed): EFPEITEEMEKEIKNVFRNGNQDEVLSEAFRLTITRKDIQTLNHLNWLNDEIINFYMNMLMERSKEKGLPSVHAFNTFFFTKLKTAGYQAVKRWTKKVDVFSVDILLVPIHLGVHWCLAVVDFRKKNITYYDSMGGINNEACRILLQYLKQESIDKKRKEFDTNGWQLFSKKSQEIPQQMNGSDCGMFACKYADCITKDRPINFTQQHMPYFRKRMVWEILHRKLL
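Assay system – human recombinant His6-tagged SENP1 catalytic domain enzyme · Input – SENP1 enzyme, 20 pM final · Buffer or medium – Tris pH 8 buffer plus EDTA, NaCl, BME, BSA, NP40, catalase · Schedule – 50 min reaction at room temperature · Technique – FRET read of cyan and yellow fluorescence · Control set – no-enzyme wells low, DMSO-plus-enzyme wells high control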
SENP7 block: inhibitors of human SENP7 protease; recombinant SENP7, Z-RLRGG-aminoluciferin luminescence, 40 min; 330,000 compounds, 1.5% hits; Q9BQF6; inhibition, % at 5 µM;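 active means inhibition above about 50% at the single test dose, limit read from the data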;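 further: plate controls were DMSO with enzyme for no effect and no enzyme buffer wells for full effect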
Target sequence (Q9BQF6 706-1050 limits assumed): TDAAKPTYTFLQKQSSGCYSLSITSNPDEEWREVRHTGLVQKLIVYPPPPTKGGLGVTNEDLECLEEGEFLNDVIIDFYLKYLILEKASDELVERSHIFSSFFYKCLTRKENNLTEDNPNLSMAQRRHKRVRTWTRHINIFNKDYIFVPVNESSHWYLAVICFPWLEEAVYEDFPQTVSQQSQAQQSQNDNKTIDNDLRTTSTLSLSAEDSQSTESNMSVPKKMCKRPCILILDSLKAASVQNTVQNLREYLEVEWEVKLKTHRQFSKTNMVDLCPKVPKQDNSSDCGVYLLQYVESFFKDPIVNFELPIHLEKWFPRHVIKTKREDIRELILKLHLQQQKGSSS
SENP6 block: inhibitors of human SENP6 protease; Recombinant SENP6 catalytic domain, aminoluciferin luminescence; inhibition, % at 10 µM; 330,000 compounds, 1.8% hits; AID 2599;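 active means inhibition above about 50% at the single tested dose, limit read from the data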;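 further: plate controls were DMSO wells with enzyme for no effect and DMSO wells lacking enzyme for full effect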
SENP8 inh conf: confirmation of human SENP8 protease inhibitors | inhibition, % at 25 µM | AID 624319 | shares compounds with SENP8 block-2 | purified SENP8, Nedd8-AMC/pro-Nedd8 cleavage fluorescence, 30 min | 1,400 compounds, 15% hits; in the data active means inhibition mostly above about 39%, no sharp cut-off; inactive means mostly below about 34%
The depositor's hits bear a star; · = not tested or not shown.

SMILES	SENP8 block-1	SENP8 block-2	SENP1 FRET inh	SENP7 block	SENP6 block	SENP8 inh conf
O=C(c1ccc(Cl)cc1)N1CCN(c2ccc([N+](=O)[O-])c(NCc3cccnc3)c2)CC1	5	46*	4	-3	-9	18
COc1ccc(-c2nc(CCl)cs2)cc1	27	-35	2	8	21	·
Nc1ccc(-c2nc3ccc(-c4nc5ccccc5o4)cc3[nH]2)cc1	-4	-474	-23	-7	-3	·
Cc1ccc(NC(=O)CN2CCc3cc4c(cc3C2)OCCCO4)cc1	10	43*	-1	6	12	4
O=C(O)c1cccc(C(=O)c2cccc(C(=O)O)c2)c1	16	8	2	6	0	·
Cc1cccc(C(=O)NC2C(=O)NNC2c2ccc(Cl)cc2)c1 (stereo not given)	-2	44*	1	14	19	22
CCN(C(=O)COC(=O)c1cnc(C)cn1)C1CCCCC1	4	40*	0	6	9	4
CCN(CC)S(=O)(=O)c1ccc(N(C)C)c(NC(=O)CSCc2c(C)noc2C)c1	-13	2	1	-5	-7	·
CN(C)S(=O)(=O)Oc1ccc(C(=O)Nc2cccc(C(F)(F)F)c2)cc1	1	15	-1	10	-8	·
CSc1ccccc1-c1nnc(-c2ccc(C)cc2)o1	26	-165	0	31	48	·
CCSc1nsc(NC(=O)Nc2ccccc2Cl)n1	·	4	1	·	·	·
CCOC(=O)c1cnc2c(-c3ccccc3)c(C)nn2c1N	-7	-346	-1	1	-14	·
COc1ccc(C(=O)NC2=NCCS2)cc1S(=O)(=O)N1CCOCC1	·	12	1	·	·	·
COc1ccc(-c2csc(NC(=S)NC(=O)/C=C/c3ccco3)n2)cc1Br	-5	43*	-2	-3	-13	16
COc1ccc(OC)c(NC(=O)CCN2CC(C)CC(C)C2)c1 (stereo not given)	-5	19	1	8	6	·
CCS(=O)(=O)N1CCCC(C(=O)N2CCc3ccccc3C2)C1 (stereo not given)	5	53*	-1	4	1	54*
CCc1c(C2CC2)ncn1Cc1cccc(-c2ccccc2)c1	·	17	-8	·	·	·
COc1ccc(OC)c(NC(=O)Cn2cc(C=O)c3ccccc32)c1	5	7	-1	2	-1	·
CCN(CC)CCNC(=O)C1(O)c2cc(Br)ccc2NC(=O)N1c1ccccc1 (stereo not given)	2	4	1	-5	-16	·
COc1ccc(CCNC(=O)CSc2nc(=O)n3cc(C)ccc3n2)cc1OC	3	62*	1	4	-9	25
COc1cccc(C2=NOC(C(=O)N3CCc4ccccc4C3)C2)c1 (stereo not given)	-1	51*	-6	5	8	61*
C(=C\c1nc(-c2cccnc2)no1)/c1ccccc1	13	-3	-1	33	-21	·
O=[N+]([O-])c1ccc2nc(-c3ccccc3[N+](=O)[O-])[nH]c2c1	2	30	1	-1	7	·
Cc1cccc(NC(=O)CCOc2ccccc2)c1	-1	40*	1	7	-11	5
NC(=O)c1ccc(NC(=O)COC(=O)c2ccccc2SCC(=O)N2CCCC2)cc1	·	-10	1	·	·	·
SMILES	SENP8 block-1	SENP8 block-2	SENP1 FRET inh	SENP7 block	SENP6 block	SENP8 inh conf
O=C(CCl)Nc1cccc(-c2cnc3ccccc3n2)c1	-15	-48	1	3	-5	·
Cc1ccc(NC(=O)Cn2c(=O)cnc3ccccc32)cc1S(=O)(=O)N1CCOCC1	-7	-151	-4	-3	-17	·
COc1ccccc1C(=O)Nc1nnc(-c2ccco2)s1	-6	-329	2	-9	-24	·
Cc1ccc(NC(=O)C2CCCN(C(=O)Nc3ccc(F)cc3)C2)cc1 (stereo not given)	0	12	1	-6	-8	·
O=C(c1ccccc1)c1ccccc1	-5	61*	3	1	0	7
COc1cc(O)c(NC(C)=O)c2nonc12	7	60*	2	19	17	33
O=[N+]([O-])c1ccc(-c2csc(N3CCCCCC3)n2)cc1	5	28	-3	1	-13	·
Cc1cccc(C(=O)Nc2ccc(C(=O)N/N=C/c3ccc4c(c3)OCO4)cc2)c1	2	-281	-1	-1	-3	·
COc1ccc(N2C(=O)CC(Nc3cccc([N+](=O)[O-])c3)C2=O)cc1 (stereo not given)	-8	47*	4	8	6	29
Clc1cnc(N/N=C/c2cccs2)c(Cl)c1	10	-36	-8	3	10	·
COc1ccc(OS(=O)(=O)c2c(C)noc2C)cc1	-1	48*	2	4	-4	16
CC1(C)C(=O)C=CC(=O)C(C)(C)C(=O)C=CC(=O)C(C)(C)C2=CC=C(O2)C(C)(C)C(=O)C=CC1=O	·	48*	7	·	·	12
Cc1nonc1OC(C)CNc1ccc([N+](=O)[O-])cc1 (stereo not given)	4	46*	-2	2	-2	24
COc1ccc(NC(=O)[C@@H]2[C@@H]3C(=O)N(C4CCCCC4)C(=O)[C@@H]3C3c4ccccc4C=CN32)cc1 (stereo not given in full)	2	64*	24	6	9	38*
CN(Cc1cn(-c2ccccc2)nc1-c1ccc(Cl)cc1)C(=O)CCC(=O)O	10	40*	3	-1	3	15
Cc1sc2c(c1C)CN(C(C)(C)C)CN2C(=O)c1ccccc1	7	-31	7	1	30	·
COc1ccc(CNC(=O)[C@H](C)N2C(=O)N3CCc4c([nH]c5ccccc45)[C@@]3(C)C2=O)cc1OC	-2	51*	2	4	-3	-5
O=C(CCc1nnc2ccc(N3CCOCC3)nn12)Nc1ccc(F)cc1F	12	9	-1	-3	7	·
C=CCc1c(C)nc(-c2ccccc2)nc1N/N=C/c1ccccc1	-2	0	1	7	-5	·
Cn1cccc1CNC(=S)Nc1ccccc1Cl	-4	40*	1	-8	-16	13
O=S(=O)(c1ccccc1)N1CCN(S(=O)(=O)c2ccccc2)C1	-3	41*	-1	-4	-4	13
CCOc1ccc(NS(=O)(=O)c2ccc(Cl)c(N=Nc3c(O)[nH]c(=S)[nH]c3=O)c2)cc1Br	·	40*	1	·	·	30
CCN(CC)S(=O)(=O)c1ccc2c(c1)nc(SCC(=O)NC1CC1)n2-c1ccccc1OC	4	43*	0	2	-9	26
